This note sets out measurements from ChEMBL document CHEMBL3875227, “Electrophilic Helical Peptides That Bond Covalently, Irreversibly, and Selectively in a Protein-Protein Interaction Site” (ACS Med Chem Lett, 2017).

The source made the active and inactive calls. The calls are words filed in the database; no cut-off is given here. Bounds are passed on as bounds.

Data set [1] is described as follows: Drug uptake in mitochondria of human U937 cells at 1 uM measured after 4 hrs using FITC-labeled compound by Hoechst and MitoTracker Deep Red dye-based confocal live cell microscopy. The note with it: u-937, 4 h. Format: ADME. The method in brief:
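Live U937 lymphoma cells given FITC-labelled peptide (1 μM) for 4 h. Nuclei stained with Hoechst and mitochondria with MitoTracker; colocalization imaged by confocal microscopy.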

Data set [2] can be described thus: Cellular uptake in human U937 cells at 10 uM measured after 4 hrs by flow cytometry. In kind it is ADME, cell-based. To be noted: u-937, 4 h.
Data set [3] deals with T1, Bcl-2-related protein A1 (Homo sapiens) (UniProt Q16548).
T1 sequence (whole entry): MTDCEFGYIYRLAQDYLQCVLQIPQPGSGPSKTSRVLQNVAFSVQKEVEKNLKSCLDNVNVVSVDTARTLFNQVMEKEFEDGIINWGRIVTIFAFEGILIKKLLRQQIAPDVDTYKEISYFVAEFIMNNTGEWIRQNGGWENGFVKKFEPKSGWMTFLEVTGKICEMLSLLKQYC
Nature of the data set: Binding affinity to recombinant human C-terminal His6-tagged Bcl2A1 (1 to 152 residues) expressed in Escherichia coli assessed as adduct formation at 25 uM measured after 5 hrs by LC-MS analysis. The method in brief:
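Bcl2A1 (5 μM) reacted with electrophilic peptide (25 μM) at pH 7.2 for 5 h. Protein adducts analysed by mass spectrometry.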

For data set [4], the target named is T1, Bcl-2-related protein A1 (Homo sapiens). Nature of the data set: Reversible inhibition of FITC-betaA-DIIRNIARHLAQVGDSMRSI-NH2 binding to recombinant human Bcl2A1 (1 to 152 residues) BH3 binding site expressed in Escherichia coli preincubated for 1 hr with 2 fold diluted Bcl2A1 prior to FITC-betaA-DIIRNIARHLAQVGDSMRSI-NH2 addition measured every minute over 3.5 hrs by fluorescence polarization assay. The method in brief: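 Bcl2A1 2-fold serially diluted (250 to 0.25 nM), preincubated 1 h with peptide at several protein/peptide ratios. FITC-Bid (5 nM) then added and fluorescence polarization recorded as titration binding curves. Buffer in place of peptide as control.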
(Fluorescence polarisation rises when a labelled molecule tumbles more slowly, as on binding a larger partner.)

Data set [5] has the same target. Description: Binding affinity to Bcl2A1 in human U937 cells assessed as Bcl2A1 modification at 5 to 50 uM measured after overnight incubation by Western blot analysis. Format: cell-based. The note with it: U-937. The method in brief:
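Live U937 cells incubated with peptide for 24 h at 37 °C, then lysed. Covalent Bcl2A1 modification detected by Western blot.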
On the technique in general: In western blotting, separated proteins are transferred to a membrane and probed.

A short description of data set [6]: Metabolic stability in human serum at 25 uM measured up to 6 hrs. Format: ADME.
For data set [7], the target named is T1, Bcl-2-related protein A1 (Homo sapiens). Description: Binding affinity to Bcl2A1 (unknown origin) overexpressed in human HeLa cells at 50 uM measured after 24 hrs by Western blot analysis. Format: cell-based.
The next data set addresses T2, Bcl-2-related protein A1 (Homo sapiens, UniProt Q16548).
T2 sequence (Q16548 whole entry): T1 sequence (whole entry)
Description: Inhibition of FITC-betaA-DIIRNIARHLAQVGDSMRSI-NH2 binding to recombinant human Bcl2A1 (1 to 152 residues) BH3 binding site expressed in Escherichia coli measured after 2 hrs by fluorescence polarization assay. The note with it: for Ki: read-out: Ki(app). The method in brief: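 Competitive fluorescence polarization: Bcl2A1 (15 nM) with FITC-Bid tracer (5 nM), protein/tracer 3:1 to keep fluorescence measurable, exposed to increasing peptide concentrations for 2 h. IC50 read from inhibition curves; apparent Ki derived from it.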

Data set [8] can be described thus: Stability of the compound in DTT buffer at 50 uM and pH 7.2 measured after 1 to 17 hrs by mass spectra analysis. In kind it is physicochemical. The note with it: pH 7.2, 50 µM. The method in brief:
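Peptide held in 1 mM dithiothreitol over several hours to follow its integrity.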

Data set [9] deals with T1, Bcl-2-related protein A1 (Homo sapiens). The note with it: 500 nM.
For data set [10] the target is unchanged. To be noted: 500 nM. This is another data set of the same source.

In the case of `C=CC(=O)NC[C@H](NC(=O)[C@@H](NC(=O)CCCCCNC(=O)c1cc(N=C=S)ccc1-c1c2ccc(=O)cc-2oc2cc(O)ccc12)[C@@H](C)CC)C(=O)N[C@H](C(=O)N[C@@H](C)C(=O)N[C@@H](CCC(N)=O)C(=O)N[C@@H](CCC(=O)O)C(=O)N[C@@H](CC(C)C)C(=O)N[C@@H](CCCNC(=N)N)C(=O)N[C@@]1(C)CCCC=CCCC[C@@](C)(C(=O)N[C@@H](Cc2ccccc2)C(=O)N[C@@H](CC(N)=O)C(=O)N[C@@H](C)C(=O)N[C@@H](Cc2ccc(O)cc2)C(=O)N[C@@H](Cc2ccc(O)cc2)C(=O)N[C@@H](C)C(=O)N[C@@H](CCCNC(=N)N)C(=O)N[C@@H](CCCNC(=N)N)C(N)=O)NC(=O)[C@H](CC(=O)O)NC(=O)CNC(=O)[C@H]([C@@H](C)CC)NC1=O)[C@@H](C)CC`, the Drug uptake entry in data set [1] and in data set [2] was “Active” each time.

Consider `CC[C@H](C)[C@H](NC(C)=O)C(=O)N[C@@H](CNC(=O)CCl)C(=O)N[C@H](C(=O)N[C@@H](C)C(=O)N[C@@H](CCC(N)=O)C(=O)N[C@@H](CCC(=O)O)C(=O)N[C@@H](CC(C)C)C(=O)N[C@@H](CCCNC(=N)N)C(=O)N[C@@]1(C)CCCC=CCCC[C@@](C)(C(=O)N[C@@H](Cc2ccccc2)C(=O)N[C@@H](CC(N)=O)C(=O)N[C@@H](C)C(=O)N[C@@H](Cc2ccc(O)cc2)C(=O)N[C@@H](Cc2ccc(O)cc2)C(=O)N[C@@H](C)C(=O)N[C@@H](CCCNC(=N)N)C(=O)N[C@@H](CCCNC(=N)N)C(N)=O)NC(=O)[C@H](CC(=O)O)NC(=O)CNC(=O)[C@H]([C@@H](C)CC)NC1=O)[C@@H](C)CC`, for which the outcome in data set [3] was Active.

As for `C#CC(=O)NC[C@H](NC(=O)[C@@H](NC(C)=O)[C@@H](C)CC)C(=O)N[C@H](C(=O)N[C@@H](C)C(=O)N[C@@H](CCC(N)=O)C(=O)N[C@@H](CCC(=O)O)C(=O)N[C@@H](CC(C)C)C(=O)N[C@@H](CCCNC(=N)N)C(=O)N[C@@]1(C)CCCC=CCCC[C@@](C)(C(=O)N[C@@H](Cc2ccccc2)C(=O)N[C@@H](CC(N)=O)C(=O)N[C@@H](C)C(=O)N[C@@H](Cc2ccc(O)cc2)C(=O)N[C@@H](Cc2ccc(O)cc2)C(=O)N[C@@H](C)C(=O)N[C@@H](CCCNC(=N)N)C(=O)N[C@@H](CCCNC(=N)N)C(N)=O)NC(=O)[C@H](CC(=O)O)NC(=O)CNC(=O)[C@H]([C@@H](C)CC)NC1=O)[C@@H](C)CC`, in data set [3], the result was Active.

Regarding `CC[C@H](C)[C@H](NC(C)=O)C(=O)N[C@@H](Cc1c[nH]c2ccccc12)C(=O)N[C@H](C(=O)N[C@@H](C)C(=O)N[C@@H](CCC(N)=O)C(=O)N[C@@H](CCC(=O)O)C(=O)N[C@@H](CC(C)C)C(=O)N[C@@H](CCCNC(=N)N)C(=O)N[C@@]1(C)CCCC=CCCC[C@@](C)(C(=O)N[C@@H](Cc2ccccc2)C(=O)N[C@@H](CC(N)=O)C(=O)N[C@@H](C)C(=O)N[C@@H](Cc2ccc(O)cc2)C(=O)N[C@@H](Cc2ccc(O)cc2)C(=O)N[C@@H](C)C(=O)N[C@@H](CCCNC(=N)N)C(=O)N[C@@H](CCCNC(=N)N)C(N)=O)NC(=O)[C@H](CC(=O)O)NC(=O)CNC(=O)[C@H]([C@@H](C)CC)NC1=O)[C@@H](C)CC`, in [4], the inhibition result is “Active”. For the same compound, the outcome in data set [5] was Active. Also, in data set [6], the Stability result is on record as “Stable”. Besides, the result in [7] was Active. For the same compound, at Bcl-2-related protein A1, the IC50 was found to be 0.11 µM and the Ki was found to be 0.032 µM.

`C=CC(=O)NC[C@H](NC(=O)[C@@H](NC(C)=O)[C@@H](C)CC)C(=O)N[C@H](C(=O)N[C@@H](C)C(=O)N[C@@H](CCC(N)=O)C(=O)N[C@@H](CCC(=O)O)C(=O)N[C@@H](CC(C)C)C(=O)N[C@@H](CCCNC(=N)N)C(=O)N[C@@]1(C)CCCC=CCCC[C@@](C)(C(=O)N[C@@H](Cc2ccccc2)C(=O)N[C@@H](CC(N)=O)C(=O)N[C@@H](C)C(=O)N[C@@H](Cc2ccc(O)cc2)C(=O)N[C@@H](Cc2ccc(O)cc2)C(=O)N[C@@H](C)C(=O)N[C@@H](CCCNC(=N)N)C(=O)N[C@@H](CCCNC(=N)N)C(N)=O)NC(=O)[C@H](CC(=O)O)NC(=O)CNC(=O)[C@H]([C@@H](C)CC)NC1=O)[C@@H](C)CC`: in data set [8], the Stability entry was “Stable”. Moreover, in [5], the outcome was Active. Further, the Stability entry in [6] is recorded as “Stable”. For the same compound, the inhibition result in data set [9] was “Active”. The same compound came in with a T1/2 in [10] of 28 min. At Bcl-2-related protein A1, the IC50 is 0.0085 µM and the Ki is less than 0.0001 µM.

Usually IC50 stands for the concentration that gives 50% inhibition.
